From ChEMBL document CHEMBL1121364, “Nucleoside conjugates as potential antitumor agents. 3. Synthesis and antitumor activity of 1-(beta-D-arabinofuranosyl)cytosine conjugates of corticosteroids” (1980)

Legend:
[1] = system: L1210; experiment: Antitumor activity in the mice with intraperitoneal implanted L1210 lymphoid leukemia at the dose of 75 mg/kg/day x 5 was determined as mean survival of treated group compared to untreated; 17.5/9.5; format: functional, Mus musculus
[2] = system: L1210; experiment: Antitumor activity in the mice with intraperitoneal implanted L1210 lymphoid leukemia at the dose of 50 mg/kg/day x 5 was determined as mean survival of treated group compared to untreated; 16/9.5; format: functional, Mus musculus
Outline: (§1)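 C3D2F1/J female mice (C3H/HeJ female × DBA/2J male), groups of six to eight, average weight 25 g. Inoculated ip with 1 × 10^6 L1210 ascites cells taken from DBA/2Ha donor mice bearing 3-5 day old tumors. Compounds were dissolved in 0.154 N NaOH, neutralized with 0.154 N HCl (final 0.9% NaCl), and given ip daily for 5 days from 24 h post-implant. Median survival T/C; ILS = (T/C − 1) × 100; 30-day survivors counted.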

[3] = system: L1210; experiment: Antitumor activity in the mice with intraperitoneal implanted L1210 lymphoid leukemia at the dose of 100 mg/kg/day x 5 was determined as mean survival of treated group compared to untreated; 7/11; format: functional, Mus musculus; outline: as §1
[4] = system: L1210; experiment: Antitumor activity in the mice with intraperitoneal implanted L1210 lymphoid leukemia at the dose of 25 mg/kg/day x 5 was determined as mean survival of treated group compared to untreated; 14/8.5; format: functional, Mus musculus; outline: as §1
[5] = system: L1210; experiment: Antitumor activity in the mice with intraperitoneal implanted L1210 lymphoid leukemia at the dose 100 mg/kg/day x 5 was determined as percentage increase in the life span as compared with control tumor bearers; format: functional; conditions: Mus musculus, L1210, ip
Outline: (§2)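 Female C3D2F1/J mice (C3H/HeJ × DBA/2J), groups of six to eight, average weight 25 g. Each mouse got 1 × 10^6 L1210 ascites cells ip, taken from DBA/2Ha donor mice bearing 3-5 day tumors. Compound was dissolved in 0.154 N NaOH and neutralized with 0.154 N HCl (final 0.9% NaCl). Dosed ip daily ×5, starting 24 h after implant. Recorded body weight change on day 8, survival range, median survival and 30-day survivors. ILS = (T/C − 1) × 100.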

[6] = system: L1210; experiment: Antitumor activity in mice with intraperitoneal implanted L1210 lymphoid leukemia at the dose 75 mg/kg/day x 5 was determined as weight change (g/mouse) on 8th day; format: functional
Outline: (§3)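 C3D2F1/J female mice (C3H/HeJ × DBA/2J), groups of six to eight, average 25 g, inoculated ip with 1 × 10^6 L1210 ascites cells taken from DBA/2Ha donor mice carrying 3-5 day tumors. Compound dissolved in 0.154 N NaOH, then neutralized with 0.154 N HCl to give 0.9% NaCl. Given ip daily for 5 consecutive days starting 24 h after implantation. Body weight change per mouse recorded on day 8.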

[7] = system: L1210; experiment: In Vitro evaluation for the antiproliferative activity by observing the growth inhibition of L1210 lymphoid leukemia cells in culture at 72 hour; format: functional, Mus musculus
Outline: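 Growth of L1210 lymphoid leukemia cells in culture measured by Trypan blue exclusion of viable cells after 72 h of drug exposure. ED50 is the concentration giving 50% growth inhibition. In some runs the compound was first preincubated in medium at 37 °C for 24 or 48 h before the assay.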

[8] = system: L1210; experiment: Antitumor activity in mice with intraperitoneal implanted L1210 lymphoid leukemia at the dose 25 mg/kg/day x 5 was determined as weight change (g/mouse) on 8th day; format: functional; outline: as §3
[9] = system: L1210; experiment: Antitumor activity in mice with intraperitoneal implanted L1210 lymphoid leukemia at the dose 50 mg/kg/day x 5 was determined as weight change (g/mouse) on 8th day; format: functional; outline: as §3
[10] = system: L1210; experiment: Antitumor activity in the mice with intraperitoneal implanted L1210 lymphoid leukemia at the dose 100 mg/kg/day x 5 was determined and number of animals survived on 30 th day were reported; 0/6; format: functional, Mus musculus; outline: as §2
[11] = system: L1210; experiment: Antitumor activity in the mice with intraperitoneal implanted L1210 lymphoid leukemia at the dose 25 mg/kg/day x 5 was determined and number of animals survived on 30 th day were reported; 0/8; format: functional, Mus musculus; outline: as §2
[12] = system: L1210; experiment: Antitumor activity in the mice with intraperitoneal implanted L1210 lymphoid leukemia at the dose 50 mg/kg/day x 5 was determined as Survival time in days; Range is 14-17 days; format: functional, Mus musculus; outline: as §2
[13] = system: L1210; experiment: Antitumor activity in the mice with intraperitoneal implanted L1210 lymphoid leukemia at the dose 50 mg/kg/day x 5 was determined and number of animals survived on 30 th day were reported; 0/8; format: functional, Mus musculus; outline: as §2
[14] = system: L1210; experiment: Antitumor activity in the mice with intraperitoneal implanted L1210 lymphoid leukemia at the dose 75 mg/kg/day x 5 was determined and number of animals survived on 30 th day were reported; 0/8; format: functional, Mus musculus; outline: as §1
[15] = system: L1210; experiment: Antitumor activity in the mice with intraperitoneal implanted L1210 lymphoid leukemia at the dose 50 mg/kg/day x 5 was determined as percentage increase in the life span as compared with control tumor bearers; format: functional; conditions: Mus musculus, L1210, ip; outline: as §1
[16] = system: L1210; experiment: Antitumor activity in the mice with intraperitoneal implanted L1210 lymphoid leukemia at the dose 75 mg/kg/day x 5 was determined as percentage increase in the life span as compared with control tumor bearers; format: functional; conditions: Mus musculus, L1210, ip; outline: as §1
[17] = system: L1210; experiment: Antitumor activity in the mice with intraperitoneal implanted L1210 lymphoid leukemia at the dose 100 mg/kg/day x 5 was determined as Survival time in days; Range is 7-8 days; format: functional, Mus musculus; outline: as §2
[18] = system: L1210; experiment: Antitumor activity in the mice with intraperitoneal implanted L1210 lymphoid leukemia at the dose 75 mg/kg/day x 5 was determined as Survival time in days; Range is 14-18 days; format: functional, Mus musculus; outline: as §1
[19] = system: L1210; experiment: Antitumor activity in the mice with intraperitoneal implanted L1210 lymphoid leukemia at the dose 25 mg/kg/day x 5 was determined as Survival time in days; Range is 12-18 days; format: functional, Mus musculus; outline: as §2
[20] = system: L1210; experiment: Antitumor activity in the mice with intraperitoneal implanted L1210 lymphoid leukemia at the dose 25 mg/kg/day x 5 was determined as percentage increase in the life span as compared with control tumor bearers; format: functional; conditions: Mus musculus, L1210, ip; outline: as §2
[21] = system: L1210; experiment: Antitumor activity in the mice with intraperitoneal implanted L1210 lymphoid leukemia at the dose of 75 mg/kg/day x 5 was determined as mean survival of treated group compared to untreated; 28.5/9.5; format: functional, Mus musculus
[22] = system: L1210; experiment: Antitumor activity in the mice with intraperitoneal implanted L1210 lymphoid leukemia at the dose of 25 mg/kg/day x 5 was determined as mean survival of treated group compared to untreated; 18/9.5; format: functional, Mus musculus; outline: as §1
[23] = system: L1210; experiment: Antitumor activity in the mice with intraperitoneal implanted L1210 lymphoid leukemia at the dose of 50 mg/kg/day x 5 was determined as mean survival of treated group compared to untreated; 20.5/8.5; format: functional, Mus musculus
[24] = system: L1210; experiment: Antitumor activity in mice with intraperitoneal implanted L1210 lymphoid leukemia at the dose 100 mg/kg/day x 5 was determined as weight change (g/mouse) on 8th day; format: functional; outline: as §3
[25] = system: L1210; experiment: Antitumor activity in the mice with intraperitoneal implanted L1210 lymphoid leukemia at the dose 18.7 and 26.6 mg/kg/day x 5 was determined and number of animals survived on 30 th day were reported; 0/8; format: functional, Mus musculus; outline: as §2
[26] = system: L1210; experiment: Antitumor activity in the mice with intraperitoneal implanted L1210 lymphoid leukemia at the dose 50 mg/kg/day x 5 was determined as Survival time in days; Range is 14-23 days; format: functional, Mus musculus; outline: as §2
[27] = system: L1210; experiment: Antitumor activity in the mice with intraperitoneal implanted L1210 lymphoid leukemia at the dose 75 mg/kg/day x 5 was determined and number of animals survived on 30 th day were reported; 3/8; format: functional, Mus musculus; outline: as §1
[28] = system: L1210; experiment: Antitumor activity in the mice with intraperitoneal implanted L1210 lymphoid leukemia at the dose 9.2 and 13.2 mg/kg/day x 5 was determined as percentage increase in the life span as compared with control tumor bearers; format: functional, Mus musculus; outline: as §1
[29] = system: L1210; experiment: Antitumor activity in the mice with intraperitoneal implanted L1210 lymphoid leukemia at the dose 100 mg/kg/day x 5 was determined as Survival time in days; Range is 10-16 days; format: functional, Mus musculus; outline: as §2
[30] = system: L1210; experiment: Antitumor activity in the mice with intraperitoneal implanted L1210 lymphoid leukemia at the dose 75 mg/kg/day x 5 was determined as Survival time in days; Range is 18-37 days; format: functional, Mus musculus; outline: as §1
[31] = system: L1210; experiment: Antitumor activity in the mice with intraperitoneal implanted L1210 lymphoid leukemia at the dose 9.2 and 13.2 mg/kg/day x 5 was determined as Survival time in days; Range is 13-24 days; format: functional, Mus musculus; outline: as §1
[32] = system: L1210; experiment: Antitumor activity in the mice with intraperitoneal implanted L1210 lymphoid leukemia at the dose 25 mg/kg/day x 5 was determined as Survival time in days; Range is 14-27 days; format: functional, Mus musculus; outline: as §2
[33] = system: L1210; experiment: Antitumor activity in the mice with intraperitoneal implanted L1210 lymphoid leukemia at the dose 18.7 and 26.6 mg/kg/day x 5 was determined as percentage increase in the life span as compared with control tumor bearers; format: functional, Mus musculus; outline: as §2
[34] = system: L1210; experiment: Antitumor activity in the mice with intraperitoneal implanted L1210 lymphoid leukemia at the dose 9.2 and 13.2 mg/kg/day x 5 was determined and number of animals survived on 30 th day were reported; 0/6; format: functional, Mus musculus; outline: as §1
[35] = system: L1210; experiment: Antitumor activity in the mice with intraperitoneal implanted L1210 lymphoid leukemia at the dose of 100 mg/kg/day x 5 was determined as median survival of treated group compared to untreated; 16/11

C[C@]12CCC(=O)C=C1CC[C@H]1[C@@H]3CC[C@](O)(C(=O)COP(=O)(O)OC[C@H]4O[C@@H](n5ccc(N)nc5=O)[C@@H](O)[C@@H]4O)[C@@]3(C)C[C@H](O)[C@@]12F
Survival time [1]: 17.5 days
T/C [2]: 16
T/C [3]: 7
T/C [4]: 14
ILS at 100 mg/kg/day [5]: -36%
Weight change [6]: 0.52 g mouse-1
ED 50 [7]: 80 nM
Weight change [8]: -1.09 g mouse-1
Weight change [9]: 0.39 g mouse-1
Survivors [10]: 0
Survivors [11]: 0
Survival time [12]: 14 days
Survivors [13]: 0
Survivors [14]: 0
ILS at 50 mg/kg/day [15]: 68%
ILS at 75 mg/kg/day [16]: 84%
Survival time [17]: 7 days
Survival time [18]: 14 days
Survival time [19]: 12 days
ILS at 25 mg/kg/day [20]: 65%

C[C@]12CCC(=O)C=C1CC[C@@H]1[C@@H]2CC[C@@]2(C)[C@H]1CC[C@]2(O)C(=O)COP(=O)(O)OC[C@H]1O[C@@H](n2ccc(N)nc2=O)[C@@H](O)[C@@H]1O
T/C [21]: 28.5
T/C [22]: 18
T/C [23]: 20.5
ILS at 100 mg/kg/day [5]: 46%
Weight change [6]: 0.46 g mouse-1
ED 50 [7]: 80 nM
Weight change [24]: -3.82 g mouse-1
Weight change [8]: 1.55 g mouse-1
Weight change [9]: -2.5 g mouse-1
Survivors [10]: 0
Survivors [25]: 0
Survivors [11]: 0
Survival time [26]: 14 days
Survivors [13]: 0
Survivors [27]: 3
ILS at 50 mg/kg/day [15]: 141%
ILS at 75 mg/kg/day [16]: 200%
ILS [28]: 59%
Survival time [29]: 10 days
Survival time [30]: 18 days
Survival time [31]: 13 days
Survival time [32]: 14 days
ILS [33]: 77%
ILS at 25 mg/kg/day [20]: 90%
Survivors [34]: 0
T/C [35]: 16
